SIAE primary: human SIAE inhibition, primary screen. SIAE FP-Rh probe binding, fluorescence polarization. inhibition, % at 9.66 µM. 0.69% of 370,000 active. AID 1053197;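 active = inhibition above a cutoff: mean of compounds within the control limits plus 3 SD of those, cut at about 17% in these data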;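 note: 0% = plate median of compound wells and 100% = probe without SIAE protein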
Target sequence (Q9HAT2 whole entry, looked up): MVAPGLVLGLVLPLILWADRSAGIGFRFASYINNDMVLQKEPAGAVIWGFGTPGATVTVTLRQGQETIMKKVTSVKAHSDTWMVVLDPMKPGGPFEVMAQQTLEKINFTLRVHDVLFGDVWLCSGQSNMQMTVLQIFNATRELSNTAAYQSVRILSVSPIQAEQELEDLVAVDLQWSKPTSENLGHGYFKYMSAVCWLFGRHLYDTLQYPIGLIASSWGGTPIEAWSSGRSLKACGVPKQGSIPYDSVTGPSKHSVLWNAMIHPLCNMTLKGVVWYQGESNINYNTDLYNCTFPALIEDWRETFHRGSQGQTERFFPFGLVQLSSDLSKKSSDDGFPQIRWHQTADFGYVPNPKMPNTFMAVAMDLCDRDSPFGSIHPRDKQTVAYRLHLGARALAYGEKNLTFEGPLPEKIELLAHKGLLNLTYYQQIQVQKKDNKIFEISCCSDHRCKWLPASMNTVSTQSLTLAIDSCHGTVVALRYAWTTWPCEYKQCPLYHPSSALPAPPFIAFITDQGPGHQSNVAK
HTRA1 inhibitor: blocks human HTRA1 serine peptidase; 0.5% of 340,000 active; recombinant HTRA1, FP-rhodamine activity-based probe, fluorescence polarization; Q92743; inhibition, % at 5.96 µM; in the data active = inhibition above about 36%;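 note: 0% = enzyme with DMSO and 100% = wells lacking enzyme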
TCR-CD3 inh: blocks the human TCR-CD3 interaction | TAMRA-labeled TCR probe fluorescence, biochemical | inhibition, % at 9.4 µM | 0.37% of 360,000 active | AID 651800; in the data active = inhibition above about 19%;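 note: recombinant mutant TCR 2C K166C tagged with TAMRA read by polarization; 0% = receptor in buffer alone and 100% = receptor with positive control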
rCAG RNA binder: binds r(CAG) RNA repeats. r(CAG) RNA repeat, TO-PRO-1 dye displacement fluorescence. inhibition, % at 3 µM. 1.3% of 370,000 active;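 active = inhibition above the plate cutoff, the mean of all test compounds on that plate plus 3 SD, cut at about 35% in these data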;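 note: 0% = DMSO alone and 100% = 100 µM mitoxantrone as full dye displacement; higher means more dye released from RNA so lower well fluorescence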
mABHD4 FP: inhibits mouse alpha/beta hydrolase domain 4 | Q8VD66 | purified mABHD4, FP-Rh probe fluorescence polarization | inhibition, % at 8.92 µM | 0.54% of 370,000 active;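 active = inhibition exceeding the mean over every tested compound plus 3 SD, cut at about 30% in these data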;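 note: 0% = plate median of compound wells and 100% = S159A mutant with DMSO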
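Test system: mABHD4 protein; Read-out basis: % inhibition; Incubation: 45 min + 60 min at 25 °C; Repeats: single replicate; Technique: fluorescence polarization with parallel and perpendicular emission, 525/598 nm; Compound: 8.92 µM, single dose; Benchmarks: full inhibition S159A mutant plus DMSO, zero as sample-well median.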
SIAE confirm: confirmation of human SIAE inhibitors; AID 1117263; shares compounds with SIAE primary; 13% of 2,300 active; inhibition, % at 9.66 µM; SIAE FP-Rh activity-based probe, fluorescence polarization;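 active = mean inhibition of the replicates above the hit cutoff set in the primary screen, cut at about 17% in these data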;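 note: 0% = SIAE with DMSO and probe and 100% = probe without SIAE; inhibitors lower polarization as more probe stays unbound to SIAE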
* marks the source's active call; other numbers are inactive results; nt = no result given. Only some compounds are listed: those with a hit (about 2.5% of all), similar ones and a draw of the others.

SMILES | SIAE primary | HTRA1 inhibitor | TCR-CD3 inh | rCAG RNA binder | mABHD4 FP | SIAE confirm
Cc1noc(C)c1C(=O)Nc1nc(-c2ccc(F)cc2)cs1 | 6 | 1 | -2 | 0 | 3 | nt
O=C(Cn1ccc(NC(=O)OCc2ccccc2)nc1=O)NCC1CCCO1 (centres undefined) | 18* | 0 | 8 | -2 | 7 | 1
CCc1ccc(/C=C2/SC(N3CCOCC3)=NC2=O)cc1 | 18* | -2 | -4 | -3 | -3 | 4
NS(=O)(=O)c1ccc(Nc2ncccc2[N+](=O)[O-])cc1 | -4 | 7 | 1 | -2 | 2 | nt
COCCNc1nc(NCCOC)c2sc(-c3ccccc3)cc2n1 | 3 | nt | -9 | 1 | -5 | nt
CCc1cccc(C)c1NC(=O)COC(=O)c1cc([N+](=O)[O-])ccc1N1CCOCC1 | 19* | 4 | 1 | -2 | 5 | 0
COC(=O)[C@]12C[C@H](CC(=O)NCc3cccc(C(F)(F)F)c3)C(=O)N(Cc3ccccc3)C1=C[C@H](C(C)(C)C)O[C@@H]2C | 27* | nt | 1 | 3 | -3 | -2
C[C@H](NC(=O)CCCn1nnc2ccccc2c1=O)C(=O)O | 17* | 0 | 0 | 1 | 9 | 0
COc1ccc(CN2C(=O)C(CC(C)C)Nc3ncnc(N4CCN(c5ccccn5)CC4)c32)cc1 (centres undefined) | 18* | -9 | -3 | 0 | -7 | 0
Cc1cccc(C(=O)OCC(=O)NC(C)CCc2ccccc2)c1 (centres undefined) | -5 | -14 | -5 | -5 | 9 | nt
O=C(N/N=C\c1ccc(Sc2ccccn2)o1)c1cccc(F)c1 | 0 | -4 | -6 | 1 | -23 | nt
CC(C)c1ccc(OCC(=O)NC2CC(C)(C)NC(C)(C)C2)c(Br)c1 | 18* | 3 | 9 | 2 | 3 | -4
Cc1cc(S(=O)(=O)NC(=O)[C@H]2O[C@@H](n3cnc4c(N)ncnc43)[C@H](O)[C@@H]2O)ccc1Br | 47* | nt | -1 | 3 | 10 | 51*
O=C(Cn1nnc2ccccc21)OCC(=O)c1ccccc1 | 19* | 0 | 2 | 2 | 0 | -3
O=C1CC(c2ccco2)CC(O)=C1C=Nc1cc(Cl)ccc1Cl (centres undefined) | 0 | 7 | 7 | 15 | 15 | nt
CCC(C)Sc1ccc([C@H]2N[C@@](CC(C)C)(C(=O)OC)[C@H]3C(=O)N(CC)C(=O)[C@@H]23)cc1 (some centres undefined) | 11 | -4 | 3 | -8 | 1 | nt
O=C(CSc1nc(=O)n(CCCN2CCOCC2)c2c1CCC2)Nc1ccc([N+](=O)[O-])cc1 | 18* | 8 | -5 | -6 | 6 | 1
CCOc1cc(/C=N/NC(=O)C(=O)NC2CC2)cc(Br)c1O | 6 | 5 | -5 | -1 | -1 | nt
CC(=O)OC(C(=O)NC1CCCCC1)c1ccccc1F (centres undefined) | 18* | -3 | 6 | -5 | 0 | -4
CCOCC(=O)Nc1ccc(S(=O)(=O)Nc2nccs2)cc1 | 4 | 1 | -11 | 2 | -5 | nt
C=CCN(c1ccc(C(=O)NCCCn2ccnc2)cc1)S(C)(=O)=O | -9 | 6 | 1 | -3 | -2 | nt
CCOc1ccccc1NC(=O)/C(C#N)=C/c1c(C)nn(-c2ccc(F)cc2)c1Cl | 0 | -3 | -1 | 1 | -1 | nt
Cc1ccc(N2CC(NS(=O)(=O)c3cccs3)CC2=O)cc1 (centres undefined) | -8 | 0 | 0 | 1 | -2 | nt
COc1ccc(S(=O)(=O)N2CCCCC2)cc1NC(=O)c1cccc(S(=O)(=O)N2CCOCC2)c1 | 1 | 3 | 6 | 3 | 6 | nt
Cn1c(SCC#N)nnc1-c1cnccn1 | -11 | 4 | 1 | 0 | 6 | nt
SMILES | SIAE primary | HTRA1 inhibitor | TCR-CD3 inh | rCAG RNA binder | mABHD4 FP | SIAE confirm
O=C1Nc2ccccc2-n2nnnc2C1N1CCCN(Cc2ccc(F)cc2)CC1 (centres undefined) | 6 | nt | 0 | 2 | 3 | nt
Cc1ccc(S(=O)(=O)Nc2ccccc2)cc1[N+](=O)[O-] | -4 | 1 | 3 | 1 | -2 | nt
COc1cc(CNc2ncnc3c2ncn3[C@H]2CN(Cc3ccc(Cl)cc3)C[C@@H](CO)O2)cc(OC)c1OC | 19* | nt | -5 | 6 | -3 | -4
Cc1ccc(NC(=S)N/N=C/c2c(C)[nH]c3ccccc23)cc1 | 38* | 32 | 3 | 30 | 18 | 38*
CCOC(=O)c1ccc(N2C(=O)c3n[nH]c(C)c3C2c2ccccn2)cc1 (centres undefined) | -9 | -7 | -2 | 2 | 2 | nt
CC(=O)c1ccc2c(c1)C1C=CCC1C(c1cc3c(cc1Br)OCO3)N2 (centres undefined) | -3 | -28 | -3 | 5 | -5 | nt
COc1ccc(C)cc1S(=O)(=O)N(C)CC(=O)N1CCCC1 | -12 | -4 | 1 | 1 | -1 | nt
Nc1ncnc2c1ncn2[C@@H]1O[C@H](C(=O)NCc2ccc3c(c2)OCO3)[C@@H](O)[C@H]1O | 71* | nt | 4 | 4 | 9 | 76*
O=C(Cn1cnc2c(oc3ccccc32)c1=O)c1ccccc1 | 18* | 4 | 6 | -1 | -1 | -3
Cc1ccc(NC(=Nc2ccc(Br)cc2)N2CCOCC2)cc1C | 18* | -3 | -4 | -4 | 0 | -2
O=C(CCN1C(=O)c2ccccc2C1=O)Nc1cccc(O)c1 | 20* | 10 | 5 | -1 | -1 | -1
CC(=O)Nc1ccc(O)cc1[N+](=O)[O-] | 20* | -1 | -2 | 1 | -4 | -3
COc1cccc(C(=O)C2CCCN(Cc3cn(CC(N)=O)c4ccccc34)C2)c1 (centres undefined) | 19* | 3 | -3 | -5 | -5 | 0
CC(C)C[C@H]1CN([C@@H](Cc2ccc(O)cc2)CN2CCC[C@H]2CN2C(=O)C(=O)NC[C@@H]2Cc2ccccc2)C(=O)C(=O)N1CC1CCCCC1 | 2 | nt | -8 | 6 | 7 | nt
c1ccc2[nH]c(CN3CCN(c4ncnc5c4oc4ccccc45)CC3)nc2c1 | 20* | -6 | -9 | 2 | 6 | -5
O=C(Nc1nnc(C(F)(F)F)s1)c1c(F)cccc1F | 32* | -1 | 0 | 1 | 4 | -4
COc1cccc2c1O/C(=N\O)C(C(=O)Nc1ccc(C)cc1)C2 (centres undefined) | 21* | 2 | 4 | -3 | -6 | 5
Cc1noc(C(=O)Nc2cccnc2)c1Cl | 17* | 8 | -5 | 2 | 3 | -2
O=c1cc(CN2CCC(Cc3ccccc3)CC2)nc2sccn12 | 7 | 5 | 11 | -5 | -4 | nt
Cc1c(NC(=O)c2cc(C(C)C)on2)c(=O)n(-c2ccccc2)n1C | nt | 2 | nt | nt | nt | nt
Cc1ccc(C(=O)C2C(c3ccc(-c4ccccc4[N+](=O)[O-])o3)NC(=O)NC2(O)C(F)(F)F)cc1 (centres undefined) | 2 | -15 | 3 | -4 | 7 | nt
COc1ccc(CCNc2c(C=O)c(=O)[nH]c3ccccc23)cc1OC | -4 | 0 | -1 | -2 | 2 | nt
COc1ccc(CNC(=O)C2CCN(S(=O)(=O)c3ccc4nc5c(c(C(=O)O)c4c3)CCCC5)CC2)cc1 | 3 | -2 | -6 | 19 | 2 | nt

Screening results as filed in PubChem BioAssay.
